For one data set, the system named is CWR22. In words: Antitumor activity against bicalutamide-resistant human CWR22 cells in Balb/c athymic (nu/nu) mouse CWR22-BMSLD1 prostate cancer xenograft model assessed as tumor growth inhibition at 90 mg/kg, po qd administered for 45 days measured for 10 days during compound dosing. It counts as functional, organism-based. Put shortly:
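CWR22-BMSLD1 human prostate cancer xenograft. Oral once-daily dosing at 90 mg/kg for 45 days, or at 150 mg/kg for 35 days, with a vehicle group. Median tumor volume (mm3) tracked against days post implant.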

The target in another data set is T1, Androgen receptor (Homo sapiens, UniProt P10275).
T1 sequence (P10275 whole entry): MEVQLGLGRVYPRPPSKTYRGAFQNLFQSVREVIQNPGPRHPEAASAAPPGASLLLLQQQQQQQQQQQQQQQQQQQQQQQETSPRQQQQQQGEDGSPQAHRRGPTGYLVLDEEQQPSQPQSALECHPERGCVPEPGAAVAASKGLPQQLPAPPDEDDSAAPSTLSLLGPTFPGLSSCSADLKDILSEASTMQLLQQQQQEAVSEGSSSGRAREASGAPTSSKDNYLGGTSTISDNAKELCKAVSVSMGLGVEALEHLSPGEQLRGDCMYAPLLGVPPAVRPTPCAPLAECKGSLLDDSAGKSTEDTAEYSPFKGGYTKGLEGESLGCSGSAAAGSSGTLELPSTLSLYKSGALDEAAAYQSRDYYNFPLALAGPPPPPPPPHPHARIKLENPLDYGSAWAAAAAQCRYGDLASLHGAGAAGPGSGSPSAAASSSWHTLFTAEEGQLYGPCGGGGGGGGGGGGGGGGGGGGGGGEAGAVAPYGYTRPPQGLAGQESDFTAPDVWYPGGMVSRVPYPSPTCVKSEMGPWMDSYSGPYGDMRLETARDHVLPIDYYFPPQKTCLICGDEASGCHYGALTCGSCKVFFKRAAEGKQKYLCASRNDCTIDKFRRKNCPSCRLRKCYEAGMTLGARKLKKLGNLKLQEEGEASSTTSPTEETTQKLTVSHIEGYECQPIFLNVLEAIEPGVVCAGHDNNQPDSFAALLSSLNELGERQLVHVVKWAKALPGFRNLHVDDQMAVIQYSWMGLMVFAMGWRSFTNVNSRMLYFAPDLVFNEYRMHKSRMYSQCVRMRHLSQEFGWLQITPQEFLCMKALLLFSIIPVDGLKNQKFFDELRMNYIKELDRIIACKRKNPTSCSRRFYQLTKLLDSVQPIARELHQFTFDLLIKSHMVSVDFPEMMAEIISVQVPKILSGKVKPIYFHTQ
The experiment in a line: Displacement of [3H]-DHT from androgen receptor in human MDA-MB-453 cells after 90 mins by TopCount analysis. It counts as cell-based. On the technique in general: In a radioligand displacement assay an active substance lowers the binding of a labelled ligand.

The nature of data set [1]: Plasma concentration in immature Sprague-Dawley rat prostate weight model at 1 mg/kg, po qd administered for 4 days measured 2 hrs post last dose on day 4. Format: ADME, organism-based. The procedure, abridged: (§1)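 Immature rat prostate weight model, oral dosing once daily at 1 or 10 mg/kg for 4 days. Plasma drug concentration (µM) measured 2 hours post-dose on day 4, n=3.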

Data set [2] is described as follows: Plasma concentration in immature Sprague-Dawley rat prostate weight model at 10 mg/kg, po qd administered for 4 days measured 2 hrs post last dose on day 4. Format: ADME, organism-based. The procedure, abridged:
as §1

For a further data set, the system named is LNCaP. In words: Cytotoxicity against human LNCAP cells. It counts as functional, cell-based.
The target of another data set is T2, Cytochrome P450 2C8 (Homo sapiens, UniProt P10632).
T2 sequence (P10632 whole entry): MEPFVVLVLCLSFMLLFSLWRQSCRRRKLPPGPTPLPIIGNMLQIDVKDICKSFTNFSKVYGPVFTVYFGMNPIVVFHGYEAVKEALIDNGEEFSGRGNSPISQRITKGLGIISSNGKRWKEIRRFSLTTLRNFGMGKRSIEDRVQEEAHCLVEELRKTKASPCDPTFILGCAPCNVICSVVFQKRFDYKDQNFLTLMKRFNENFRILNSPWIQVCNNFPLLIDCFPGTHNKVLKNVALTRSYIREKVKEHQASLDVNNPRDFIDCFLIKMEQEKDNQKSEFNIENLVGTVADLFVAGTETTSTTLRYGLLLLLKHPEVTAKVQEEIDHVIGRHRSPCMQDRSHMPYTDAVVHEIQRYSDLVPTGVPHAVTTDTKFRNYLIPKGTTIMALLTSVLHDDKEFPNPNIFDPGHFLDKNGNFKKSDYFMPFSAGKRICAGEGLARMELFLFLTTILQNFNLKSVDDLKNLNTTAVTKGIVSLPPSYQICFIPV
The experiment in a line: Inhibition of human CYP2C8. It counts as ADME.

Data set [3] concerns the target T3, Nuclear receptor subfamily 1 group I member 2 (Homo sapiens, UniProt O75469).
T3 sequence (O75469 whole entry): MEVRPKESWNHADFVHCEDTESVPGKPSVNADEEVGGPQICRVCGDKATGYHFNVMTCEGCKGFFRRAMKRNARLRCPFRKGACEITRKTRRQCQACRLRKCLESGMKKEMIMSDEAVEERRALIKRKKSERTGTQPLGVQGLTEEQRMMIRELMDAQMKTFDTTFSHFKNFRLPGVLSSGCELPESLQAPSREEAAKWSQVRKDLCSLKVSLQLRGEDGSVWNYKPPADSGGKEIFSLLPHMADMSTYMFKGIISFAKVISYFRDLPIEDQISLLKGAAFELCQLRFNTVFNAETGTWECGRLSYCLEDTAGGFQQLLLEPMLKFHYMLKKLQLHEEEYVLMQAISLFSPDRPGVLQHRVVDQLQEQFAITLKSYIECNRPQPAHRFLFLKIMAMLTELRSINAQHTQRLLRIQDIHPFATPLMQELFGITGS
In words: Transactivation of human PXR. Format: ADME.

The next data set concerns the target hERG (Homo sapiens, UniProt Q12809). The experiment in a line: Inhibition of human ERG at 30 uM relative to control.
Data set [4] can be described thus: AUC (0 to infinity) in mouse at 5 mg/kg, iv. Also on record: dose 5 mg/kg, time infinity, route intravenous. The settings on record: in vivo. It counts as ADME, organism-based. Put shortly: (§2)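 Single IV and oral doses in mouse and rat (IV 5, PO 10 mg/kg) and dog (IV 1, PO 2 mg/kg). Half-life, clearance, AUC0-∞ (µM*h) and %F derived from the plasma profiles.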

A short description of data set [5]: Half life in dog at 1 mg/kg, iv and 2 mg/kg, po. It counts as ADME, organism-based, Canis lupus familiaris. The settings on record: in vivo. Put shortly:
as §2

The Ki is a measure of affinity in units of concentration, obtained from inhibition or displacement. Usually IC50 stands for the midpoint of a concentration-inhibition curve. High values mean weaker potency in that assay, low ones greater potency in that assay. For orientation: EC50 means the concentration giving half of the maximal effect. Low values mean an effect from little substance, high ones a need for much substance. As a reminder, the inhibition is how much of the control response was suppressed. Higher therefore signals a response far below the control. As a reminder, the AUC(0-inf) is total exposure, with the tail of the curve extrapolated. A high value points to more exposure. As a reminder, the half-life is the time in which the quantity being followed falls by half. Low values mean fast loss, high ones slow loss.

The source made the active and inactive calls. The rule behind the calls is not given here.

hERG, sequence (Q12809 whole entry): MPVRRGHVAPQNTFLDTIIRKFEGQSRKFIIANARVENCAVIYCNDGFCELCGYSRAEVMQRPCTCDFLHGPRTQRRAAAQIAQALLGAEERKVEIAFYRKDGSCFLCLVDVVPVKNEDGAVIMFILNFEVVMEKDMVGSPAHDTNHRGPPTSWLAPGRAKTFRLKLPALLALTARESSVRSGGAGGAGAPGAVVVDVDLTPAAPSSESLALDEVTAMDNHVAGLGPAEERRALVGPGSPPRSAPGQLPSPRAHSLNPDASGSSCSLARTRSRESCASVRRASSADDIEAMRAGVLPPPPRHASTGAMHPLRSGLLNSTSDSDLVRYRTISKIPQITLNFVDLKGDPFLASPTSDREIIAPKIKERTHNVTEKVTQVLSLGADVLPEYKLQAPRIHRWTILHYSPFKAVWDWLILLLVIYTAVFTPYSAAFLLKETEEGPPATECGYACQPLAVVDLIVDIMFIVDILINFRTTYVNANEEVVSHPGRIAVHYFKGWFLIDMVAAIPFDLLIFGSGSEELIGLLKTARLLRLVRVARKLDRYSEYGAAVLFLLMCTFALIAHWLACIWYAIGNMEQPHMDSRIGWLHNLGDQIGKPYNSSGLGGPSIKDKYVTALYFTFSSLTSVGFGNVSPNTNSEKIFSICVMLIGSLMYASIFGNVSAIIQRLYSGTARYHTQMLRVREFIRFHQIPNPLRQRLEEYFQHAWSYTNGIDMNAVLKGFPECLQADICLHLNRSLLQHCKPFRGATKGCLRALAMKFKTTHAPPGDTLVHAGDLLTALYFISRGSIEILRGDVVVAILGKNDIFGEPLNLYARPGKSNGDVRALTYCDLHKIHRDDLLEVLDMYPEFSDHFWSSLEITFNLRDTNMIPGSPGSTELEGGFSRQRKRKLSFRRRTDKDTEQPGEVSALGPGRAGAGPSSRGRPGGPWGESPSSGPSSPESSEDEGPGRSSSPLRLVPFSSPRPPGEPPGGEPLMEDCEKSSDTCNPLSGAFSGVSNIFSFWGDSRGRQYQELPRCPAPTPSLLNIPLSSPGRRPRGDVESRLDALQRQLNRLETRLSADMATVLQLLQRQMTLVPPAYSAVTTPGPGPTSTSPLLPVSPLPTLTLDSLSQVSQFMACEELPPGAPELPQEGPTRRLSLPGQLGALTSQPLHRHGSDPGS

As for `CCS(=O)(=O)N[C@@H]1C[C@]2(C)O[C@]1(C)[C@@H]1C(=O)N(c3ccc(C#N)c(C(F)(F)F)c3)C(=O)[C@@H]12`, the TGI entry with CWR22 was “inactive”. Moreover, at Androgen receptor, affinity was put at a Ki of 1.7 nM. Besides, the results for the concentration at 2 h in data set [1] and in data set [2] were 790 nM and 4000 nM, respectively. For the same compound, the values for the IC50 in the data set with LNCaP and on Cytochrome P450 2C8 were 153 nM and greater than 40000 nM, respectively. In data set [3], this compound had an EC50 greater than 50000 nM. Further, at hERG, the inhibition at 30 µM worked out at 0%. The compound further came in with an AUC(0-inf) in data set [4] of 39.1 µM·h. The half-life in data set [5] was 21.8 h.

For the origin of these results see ChEMBL document CHEMBL3621143, “Discovery of BMS-641988, a Novel Androgen Receptor Antagonist for the Treatment of Prostate Cancer” (ACS Med Chem Lett, 2015).
